Test results reported in ChEMBL document CHEMBL4513216, “Probing the Open Global Health Chemical Diversity Library for Multistage-Active Starting Points for Next-Generation Antimalarials” (ACS Infect Dis, 2020).

Assay: Toxicity liver stage against HepG2, at 10uM
Type: cell-based
Set-up: test concentration 10 uM, cell line HepG2-A16-CD81EGFP
Settings: human, HepG2-A16-CD81EGFP cells; read-out: INHIBITION
Procedure, shortened: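 Uninfected HepG2-A16-CD81EGFP cells, 3 × 10^3 per well, 1536-well, plated on prespotted compound at 10 μM final, parasite-free screening media added to match infected plates; puromycin 10 μM positive, DMSO 0.5% negative; run in parallel with 48 h PbLuc assay at 37 °C, 5% CO2; viability by CellTiter-Glo luminescence, normalized to controls.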

Structure (SMILES) | cytotoxicity at 10 µM [%]
Cc1nnc2n1CCN(CC(=O)NC(C)c1ccc3ccccc3c1)C2 (stereo not drawn) | -7.91
CC(C)CN1C(=O)C2(CCCC2)NC12CCSCC2 | -135
CCCn1ccnc1-c1cccc(NC(=O)[C@H]2CCC(=O)N2)c1 | -4.97
COC(=O)CCNC(=O)c1c[nH]cc1-c1ccccc1OC | 6.17
OCCN(Cc1ccncc1)CC1(c2ccc(Cl)cc2)CCCC1 | 13.8
CN(C)CCO[C@H]1CN(C(=O)c2cccs2)[C@@H]2COC[C@H]12 | -3.83
CCCc1nnsc1C(=O)NCC(O)c1cccs1 (stereo not drawn) | 4.15
Cc1ncc(CN2CCc3nc4cc(C(C)(C)C)nn4c(O)c3C2)n1C | 8.62
CS(=O)(=O)c1ccc(NC(=O)NCc2ccc3c(c2)CCC3)cn1 | -4.92
CC(C)N1CCC(C(=O)N2CCC(c3ccc(F)cc3)C2)CC1 (stereo not drawn) | -58.1
O=C(Nc1nncs1)N(Cc1cccc(F)c1)C1CC1 | 47.6
c1ncn(Cc2cn3c(n2)CN(CC2CCCCC2)CC3)n1 | -123
CCn1nc2c(cc1=O)CN(Cc1nc(-c3cccnc3)no1)CC2 | -5.86
O=C(CC1=CSC2=NCCCN12)N1CCCCC1c1cccc(F)c1 (stereo not drawn) | -160
Cc1nc(CC(=O)N2CCCCC2c2ccn3ccnc3n2)cs1 (stereo not drawn) | -13.4
O=C1OCCN1Cc1ccc(C(F)(F)F)cc1F | -0.419
O=C(Cc1c[nH]c2ccccc12)N1CCC(Nc2ccccc2)CC1 | -12.9
Cc1noc(C)c1-c1cccc(C2CCCNC2)n1 (stereo not drawn) | -12.3
Cc1ccc(CN2CCC3(CC2)CC(CC(=O)NC(C)C)CO3)s1 (stereo not drawn) | -1.72
O=C(NCc1ccco1)[C@H]1C[C@@H]2CCN(c3ccncn3)C[C@@H]2O1 | -9.58
CCS(=O)(=O)c1ccc2oc([C@H]3CCN(CC4CCCCC4)C3)nc2c1 | 41

Structure (SMILES) | cytotoxicity at 10 µM [%]
Cn1ncc2c1CCCC2NCc1ccc(Br)s1 (stereo not drawn) | -4.41
NC(=O)C1CCCN1Cc1cccc(NC(=O)c2ccc(Cl)cc2F)c1 (stereo not drawn) | 18.6
COC(=O)C(NC(=O)COC1CCCCC1)c1ccccc1 (stereo not drawn) | -21.4
Cc1cc(CC(=O)NC2CCCN(Cc3ccccc3)C2=O)n[nH]1 (stereo not drawn) | 3.5
O=C(CN1CCCCCC1)NCCSc1cnn[nH]1 | -7.15
CNC(=O)C1(c2cnccn2)CCCN1C(=O)c1cccnc1OC (stereo not drawn) | -8.55
COc1ccc(CC(=O)NC(C)c2nc3cccnc3n2C(C)C)cc1 (stereo not drawn) | -11.7
CNc1nccc(C2CCCCN2Cc2cnn3cccnc23)n1 (stereo not drawn) | 0.247
CC1CCCCN1C(=O)COc1nc(Cc2ccc(F)cc2)no1 (stereo not drawn) | 1.43
CSCC[C@H](NC(=O)Cn1ccc2ccc(Cl)cc21)C(=O)O | 6.59
O=C(CN1CCCCC1Cn1cncn1)NCCC1=CCCCC1 (stereo not drawn) | -7.59
CC(C)NC(=O)N1CCCC2(CCN(c3ccccc3)C2=O)C1 (stereo not drawn) | -2.22
Cn1ncc2ccc(C3CCCN(Cc4cccs4)C3)nc21 (stereo not drawn) | 1.88
CCCC(C#N)NC(=O)c1cc(Br)c2c(c1)OCCO2 (stereo not drawn) | -9.2
Cc1nc(C)n(CC2CN(Cc3cc(C#N)ccc3F)CCO2)n1 (stereo not drawn) | -1.56
Nc1cnc(-c2ccc(F)cc2Cl)cn1 | -136
O=C(NC1CCc2ccccc2C1)N1CCN(C(=O)C2CCC2)CC1 (stereo not drawn) | -5.59
Cc1cccc(C(=O)N2CCn3cc(CN4CCCCC4)nc3C2)n1 | -79
c1cc(NCc2ccsc2)cc(-c2nnc[nH]2)c1 | -54.5
CC1=Nc2c(c(=O)[nH]n2C(C)C)C(c2ccc3nccnc3c2)S1 (stereo not drawn) | 7.29
CN1CCc2onc(Cn3cccc3)c2C1 | 7.25

Structure (SMILES) | cytotoxicity at 10 µM [%]
N[C@H]1CN(S(=O)(=O)Cc2ccccc2)C[C@@H]1C1CC1 | -133
O=C1CCCCN1CCc1nc(C2(c3ccc(F)cc3)CCOC2)no1 (stereo not drawn) | 3.82
COCCNC(=O)Cn1cc(NC(=O)c2cc(Cl)c(Cl)n2C)cn1 | -4.01
COc1ccccc1N1CCC(CNCc2ccc(C#N)cc2)C1 (stereo not drawn) | -12.1
Cc1ccc(CN2CCc3[nH]nc(C(=O)N(C)C)c3C2)o1 | 0.081
CNS(=O)(=O)c1ccc(CNC(=O)NCC2CCOC2)cc1 (stereo not drawn) | -2.65
O=C(C1CCCC1)N1CCO[C@@H]2CNC[C@@H]21 | 8.34
CC(=O)N1N=C(COc2ccc(Cl)cc2)OC1c1ccccc1 (stereo not drawn) | 9.87
O=C1CC[C@H]2CN(Cc3ccc(Cl)s3)CC[C@H]2N1CCc1c[nH]cn1 | 38.5
O=C(Nc1cccc2ccccc12)N1CCC(N2CCSCC2)CC1 | -1.86
COc1nccnc1N1CCN(Cc2ccc(F)cc2)C(=O)C1 | 1.27
Cc1cc(C)n(CC(C)NCc2nncn2C2CCCCC2)n1 (stereo not drawn) | -3.26
O=C(N1CCOCC1)N1C[C@@H]2OCCN(C(=O)c3ccco3)[C@@H]2C1 | -135
O=C(NCc1cccnc1)C1CN(c2cnc3ccccc3n2)CCN1 (stereo not drawn) | -48.9
COCC1CN(C(=O)c2ccc(C)o2)Cc2nccn2C1 (stereo not drawn) | -97.1
Cc1ccc(C(=O)N2CCC(c3n[nH]c(C4CC4)n3)CC2)cc1F | -5.5
O=C(c1cccnc1)N1CCC2(CNS(=O)(=O)c3cnccc3O2)C1 (stereo not drawn) | 15.7
Cc1cn2c(n1)C(CNCc1ccc(C)s1)CCC2 (stereo not drawn) | -26.3
CCN(Cc1ccc2c(c1)OCO2)C(=O)c1cccnc1O | -9.51
Cc1ccc(-c2ncc(CN3CCOC(c4ccco4)C3)s2)o1 (stereo not drawn) | 4.37
COc1ccc(-c2csc(N)c2C#N)cc1OC | -2.46

Structure (SMILES) | cytotoxicity at 10 µM [%]
COc1ccc(C(=O)N2CC(c3ccncc3)C2)c(OC)c1OC | -1.86
Oc1cc(C2CCCCN2Cc2ccsc2)nc(-c2ccncc2)n1 (stereo not drawn) | 9.89
Cc1ccc(CNC2CCN(CCc3ccncc3)CC2)s1 | -13.9
Cc1cnn(CC2CCN(CC(O)COc3ccc(F)cc3)CC2)c1 (stereo not drawn) | -10.9
CCCn1ccnc1CN1CCCC1c1ccccn1 (stereo not drawn) | -7.25
CN1C[C@H]2CN(Cc3cccc(OC(F)(F)F)c3)CCN2C1=O | 4.85
CC(C)c1n[nH]c(C2CN(C(=O)C3=COCC3)CCO2)n1 (stereo not drawn) | -7.99
CCOC(=O)NCCC(=O)NCc1ccnc(Oc2ccc(F)cc2)c1 | 6.74
Cc1nc(CN2CCCC2Cn2cncn2)no1 (stereo not drawn) | -7.01
CCn1nc(C)cc1C(=O)N1CCC(Nc2ccc(C)nn2)CC1 | -4.32
COC1C[C@@H]2CN(C(=O)c3ccc(C)s3)C[C@@H]2C1 (stereo partly drawn) | -2
O=C(c1ccncc1)N1CCCC1c1cccc(Br)c1 (stereo not drawn) | 16.9
CCC1CN(C(=O)c2ccc(Cl)cc2O)CCN1C(C)C (stereo not drawn) | -15.5
O=C(O)COc1ccc(Cl)cc1CN1CCC2(CCNCC2)CC1 | 6.45
O=C(c1ccc2c(c1)OCO2)N1CCC[C@]2(C[C@H](OCC3CC3)CO2)C1 | 2.34
COc1ccc(NC(=O)N2CCCC2c2ccncc2)cn1 (stereo not drawn) | 0.165
CC(C)c1ccc(CN[C@@H]2COC[C@H]2c2ccc(F)cc2)cc1 | -7.52
Fc1ccc(C2CN(c3ncnc4[nH]ncc34)CCO2)cc1 (stereo not drawn) | 27.1
Cn1cc(C(=O)NCc2cn3c(n2)CN(Cc2ccccn2)CC3)cn1 | -13.7
CC(C)(C)NC(=O)N1CCN(Cc2cccnc2)CC1 | 10.3
